Series [1] can be described thus: AUC (0 to 6 hrs) in rat at 10 mg/kg, po. The format is ADME, organism-based. More on the design: time < 6 hr, dose 10 mg/kg, route oral. The following applies: plasma.
The next series concerns Hepatitis C virus. Nature of the series: Antiviral activity against HCV replication in human hepatoma cells by replicon assay. The format is functional, Hepacivirus hominis.
Series [2] can be described thus: Binding affinity to HCV NS3 protease by spectrophotometry. More on the design: species or system Hepacivirus hominis.
A short description of series [3]: Drug level in rat liver at 10 mg/kg, po after 6 hrs. The format is ADME, organism-based. The arrangement: dose 10 mg/kg, route oral. The following applies: read-out: Drug uptake. A digest of the protocol:
(§1)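 Oral dosing in rats at 10 mpk as a suspension in 0.4% HPMC; liver concentration measured in ng/g tissue at 1 h or 6 h after dosing.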

Series [4] can be described thus: AUC in po dosed rat. The format is ADME, organism-based. The following applies: plasma.
A short description of series [5]: Bioavailability in rat at 10 mg/kg, po. The format is ADME, organism-based. The following applies: in vivo.
A short description of series [6]: AUC (0 to 24 hrs) in rat at 10 mg/kg, po. The format is ADME, organism-based. More on the design: time < 24 hr, dose 10 mg/kg, route oral. The conditions noted are these: plasma.
Series [7] is described as follows: Drug level in rat liver at 10 mg/kg, po after 1 hr. The format is ADME, organism-based. The arrangement: dose 10 mg/kg, route oral. The conditions noted are these: read-out: Drug uptake. A digest of the protocol:
as §1

The next series concerns Rattus norvegicus. The experiment in a line: AUC in rat at 10 mg/kg, po. The format is ADME, organism-based, Plasma. More on the design: dose 10 mg/kg, route oral. The following applies: in vivo.

Take `C=CCNC(=O)C(=O)C(CCC)NC(=O)[C@@H]1[C@@H]2[C@H](CN1C(=O)[C@@H](NC(=O)N[C@H](COC(=O)NC(C)C)C(C)(C)C)C1(C)CCCCC1)C2(C)C` (some centres undefined): in series [1], the AUC(0-t) at 6 h was found to be 6.6 µM·h. In the series on Hepatitis C virus, this molecule yielded an EC90 of 150 nM. The same molecule yielded a Ki in [2] of 24 nM. The concentration at 6 h in series [3] is 808 ng/g.
For the molecule `COC[C@@H](NC(=O)N[C@H](C(=O)N1C[C@H]2[C@@H]([C@H]1C(=O)NC(CC1CCC1)C(=O)C(N)=O)C2(C)C)C1Cc2ccccc2C1)C(C)(C)C` (some centres undefined), the AUC in series [4] came to 0.1 µM·h. Moreover, in the series with Hepatitis C virus, the EC90 amounted to 200 nM. Besides, affinity in series [2] was put at a Ki of 15 nM.
As to `C#CCCC(NC(=O)[C@@H]1[C@@H]2[C@H](CN1C(=O)[C@@H](NC(=O)N[C@H](COC(=O)NCC(C)C)C(C)(C)C)C1(C)CCCCC1)C2(C)C)C(=O)C(=O)NCC=C` (some centres undefined), the AUC(0-t) at 6 h in series [1] came to 4.9 µM·h. The molecule further displayed an EC90 in the series with Hepatitis C virus of 70 nM. Also, the Ki in series [2] was 9 nM. In series [3], the concentration at 6 h was found to be 750 ng/g.
With `C#CCCC(NC(=O)[C@@H]1[C@@H]2[C@H](CN1C(=O)[C@@H](NC(=O)N[C@H](COC(=O)NCC)C(C)(C)C)C1(C)CCCCC1)C2(C)C)C(=O)C(=O)NCC=C` (some centres undefined), the EC90 in the series with Hepatitis C virus was 150 nM. In [2], this molecule gave a Ki of 9 nM. The concentration at 6 h in series [3] is 1110 ng/g. For the same molecule, the bioavailability in series [5] is 43%. Further, the AUC(0-t) at 24 h in series [6] was determined as 26 µM·h.
`C#CCCC(NC(=O)[C@@H]1[C@@H]2[C@H](CN1C(=O)[C@@H](NC(=O)N[C@H](COC(=O)NC(C)C)C(C)(C)C)C1(C)CCCCC1)C2(C)C)C(=O)C(=O)NCC=C` (some centres undefined) registered an AUC(0-t) at 6 h in [1] of 7.9 µM·h. The molecule also showed an EC90 with Hepatitis C virus of 150 nM. In [2], this molecule came in with a Ki of 8 nM. Also, the concentration at 6 h in series [3] is 1110 ng/g.
In the series on Hepatitis C virus, `C#CCCC(NC(=O)[C@@H]1[C@@H]2[C@H](CN1C(=O)[C@@H](NC(=O)N[C@H](COC(=O)NCC)C1CCCCC1)C1(C)CCCCC1)C2(C)C)C(=O)C(=O)NCC=C` (some centres undefined) yielded an EC90 of 200 nM. In addition, the Ki in series [2] turned out to be 13 nM.
In the series on Hepatitis C virus, `C=CCNC(=O)C(=O)C(CCC)NC(=O)[C@@H]1[C@@H]2[C@H](CN1C(=O)[C@@H](NC(=O)NC1(COC(=O)NCC)CCCCC1)C1(C)CCCCC1)C2(C)C` (some centres undefined) displayed an EC90 of 700 nM. In series [2], this molecule registered a Ki of 210 nM.
On to `C=CCNC(=O)C(=O)C(CCC)NC(=O)[C@@H]1[C@@H]2[C@H](CN1C(=O)[C@@H](NC(=O)N[C@H](COC(=O)NCC)C(C)(C)C)C1Cc3ccccc3C1)C2(C)C` (some centres undefined), for which the AUC(0-t) at 6 h in [1] amounted to 0.7 µM·h. The EC90 in the series on Hepatitis C virus was found to be 400 nM. For the same molecule, the affinity in series [2] corresponds to a Ki of 33 nM.
In series [1], `C#CCCC(NC(=O)[C@@H]1[C@@H]2[C@H](CN1C(=O)[C@@H](NC(=O)N[C@H](COC(=O)NCC1CC1)C(C)(C)C)C1(C)CCCCC1)C2(C)C)C(=O)C(=O)NCC=C` (some centres undefined) gave an area under the curve AUC(0-t) at 6 h of 5 µM·h. The molecule further returned an EC90 in the series with Hepatitis C virus of 70 nM. For the same molecule, in series [2], the Ki came out at 7 nM. In series [3], the concentration at 6 h was 581 ng/g.
In the series on Hepatitis C virus, `C#CCCC(NC(=O)[C@@H]1[C@@H]2[C@H](CN1C(=O)[C@@H](NC(=O)NC1(COC(=O)NCC)CCCCC1)C1(C)CCCCC1)C2(C)C)C(=O)C(=O)NCC=C` (some centres undefined) came in with an EC90 of 600 nM. Moreover, the Ki in [2] was found to be 9 nM.
In the case of `CCNC(=O)OC[C@@H](NC(=O)N[C@H](C(=O)N1C[C@H]2[C@@H]([C@H]1C(=O)NC(CC1CCC1)C(=O)C(N)=O)C2(C)C)C1Cc2ccccc2C1)C(C)(C)C` (some centres undefined), the concentration at 1 h in [7] was found to be 244 ng/g. This molecule displayed an EC90 with Hepatitis C virus of 100 nM. Also, in [2], the Ki worked out at 7 nM. In the series on Rattus norvegicus, this molecule registered an AUC of 0.3 µM·h.
In turn, `CC(C)(C)NC(=O)N[C@H](C(=O)N1C[C@H]2[C@@H]([C@H]1C(=O)NC(CC1CCC1)C(=O)C(N)=O)C2(C)C)C(C)(C)C` (some centres undefined) [BOCEPREVIR] gave an EC90 in the series with Hepatitis C virus of 350 nM. Also, in series [2], the affinity corresponds to a Ki of 14 nM.

One may read the AUC(0-t) as exposure summed from dosing to a finite time, without extrapolation to infinity. One may read the EC90 as the point of the concentration-response curve where the effect stands at 90%. The Ki is the equilibrium dissociation constant of an inhibitor or competing ligand from its target. Higher therefore signals weaker binding. As a reminder, the AUC is concentration integrated over time. Read a high AUC as high exposure. Broadly, the bioavailability is the share of a dose that reaches the circulation, judged against a reference dose that is usually intravenous. Low readings indicate little systemic uptake, high ones much systemic uptake.
